From publication PMC10395004 (European journal of pharmaceutical sciences : official …, 2022)
Structures can show the parent of a compound that is named as a salt. Where two headings read alike, the source gives them in different places.

How the values were obtained:
[1] = tested on: Cyp2d; format: in vivo, mice; settings: male, mouse, plasma, po, 12 mg/kg
Procedure, shortened: (§1)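 16 h later they received DLX 12 mg/kg p.o. in 0.5% methyl cellulose. Tail-vein blood (heparin) was taken at 0–24 h (9 points) and spun to plasma. Plasma was methanol-precipitated with IS and run by LC-MS against a DLX standard curve. Parameters came from noncompartmental analysis; ratios were taken between group means.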

[2] = format: in vivo, mice; settings: for CL/F / Vd/F / AUC(0-t) / MRT last / MRT inf / half-life / Cmax / Tmax / increase of metabolite AUC by propranolol: DLX 12 mg/kg p.o.; for CL/F / Vd/F / AUC(0-inf) / AUC(0-t) / MRT last / MRT inf / half-life / Cmax / Tmax / increase of metabolite AUC by propranolol: plasma; for AUC(0-inf) / AUC(0-t) / MRT last / MRT inf / half-life / Cmax / Tmax: male, mouse, po, 12 mg/kg; for AUC(0-t): AUC0-t; for MRT last: MRT0-t; for MRT inf: MRT0-∞; for increase of metabolite AUC by propranolol: peak area
Procedure, shortened: as §1

[3] = format: in vivo, mice
[4] = Cyp1a2-KO mice, Cyp2d+I (propranolol 30 mg/kg 16 h before)
[5] = Cyp1a2-KO mice, control (vehicle)
[6] = WT mice, Cyp2d+I (propranolol 30 mg/kg 16 h before)
[7] = Cyp1a2-KO, Cyp1a2-KO mice, Cyp2d+I (propranolol 30 mg/kg 16 h before)
[8] = Cyp1a2-KO, Cyp1a2-KO mice, control (vehicle)
[9] = KO + control compared with WT + control, not statistically significant
[10] = KO + inhibitor compared to KO + control
[11] = WT + inhibitor compared to WT + control

CNCC[C@H](Oc1cccc2ccccc12)c1cccs1 [DLX, (3S)-N-methyl-3-(1-naphthyloxy)-3-(2-thienyl)propan-1-amine]
AUC(0-inf) ([1]; Cyp1a2-KO): 4.27 ± 0.57 µM·h | AUC(0-inf) [1]: 8.5 ± 2.45 µM·h | AUC0-t ratio Cyp2d+I/Control ([2]; Cyp1a2-KO mice): 2.29 | AUC0-∞ ratio Cyp2d+I/Control ([2]; Cyp1a2-KO mice): 2.26 | CL/F ratio Cyp2d+I/Control ([2]; Cyp1a2-KO mice): 0.40 | Cmax ratio Cyp2d+I/Control ([2]; Cyp1a2-KO mice): 3.95 | MRT0-t ratio Cyp2d+I/Control ([2]; Cyp1a2-KO mice): 0.80 | MRT0-∞ ratio Cyp2d+I/Control ([2]; Cyp1a2-KO mice): 0.76 | T1/2 ratio Cyp2d+I/Control ([2]; Cyp1a2-KO mice): 0.83 | Tmax ratio Cyp2d+I/Control ([2]; Cyp1a2-KO mice): 0.40 | Vd/F ratio Cyp2d+I/Control ([2]; Cyp1a2-KO mice): 0.30 | CL/F [2, 4]: 2.94 ± 0.34 mg/(hr*μmol/L)/kg | Vd/F [2, 4]: 15.44 ± 1.71 mg/(μmol/L)/kg | CL/F [2, 5]: 7.32 ± 1.60 mg/(hr*μmol/L)/kg | Vd/F [2, 5]: 51.03 ± 18.18 mg/(μmol/L)/kg | increase of AUC0-t by propranolol ([2]; KO + inhibitor vs KO + control): 129% | increase of Cmax by propranolol ([2]; KO + inhibitor vs KO + control): 295% | AUC0-t KO control/WT control ratio ([2]; KO control vs WT control): 0.89 | AUC0-∞ KO control/WT control ratio ([2]; KO control vs WT control): 0.89 | CL/F KO control/WT control ratio ([2]; KO control vs WT control): 1.18 | Cmax KO control/WT control ratio ([2]; KO control vs WT control): 0.56 | MRT0-t KO control/WT control ratio ([2]; KO control vs WT control): 1.14 | MRT0-∞ KO control/WT control ratio ([2]; KO control vs WT control): 1.16 | T1/2 KO control/WT control ratio ([2]; KO control vs WT control): 1.04 | Tmax KO control/WT control ratio ([2]; KO control vs WT control): 1.81 | Vd/F KO control/WT control ratio ([2]; KO control vs WT control): 1.28 | increase of AUC0-t by propranolol ([2]; WT + inhibitor vs WT + control): 304% | increase of Cmax by propranolol ([2]; WT + inhibitor vs WT + control): 177% | AUC0-t ratio Cyp2d+I/Control ([2]; WT mice): 4.04 | AUC0-∞ ratio Cyp2d+I/Control ([2]; WT mice): 4.01 | CL/F ratio Cyp2d+I/Control ([2]; WT mice): 0.30 | Cmax ratio Cyp2d+I/Control ([2]; WT mice): 2.78 | MRT0-t ratio Cyp2d+I/Control ([2]; WT mice): 1.10 | MRT0-∞ ratio Cyp2d+I/Control ([2]; WT mice): 1.04 | T1/2 ratio Cyp2d+I/Control ([2]; WT mice): 0.76 | Tmax ratio Cyp2d+I/Control ([2]; WT mice): 0.91 | Vd/F ratio Cyp2d+I/Control ([2]; WT mice): 0.26 | increase of AUC of DLX by propranolol ([2]; WT mice): 3 folds | CL/F [2, 6]: 1.88 ± 0.60 mg/(hr*μmol/L)/kg | Vd/F [2, 6]: 10.27 ± 5.02 mg/(μmol/L)/kg | CL/F ([2]; WT mice, control (vehicle)): 6.19 ± 0.97 mg/(hr*μmol/L)/kg | Vd/F ([2]; WT mice, control (vehicle)): 39.87 ± 9.28 mg/(μmol/L)/kg | AUC(0-inf) ([2]; Cyp1a2-KO): 1.89 ± 0.39 µM·h | AUC(0-t) [2, 7]: 4.23 ± 0.56 µM·h | AUC(0-t) [2, 8]: 1.85 ± 0.39 µM·h | MRT last [2, 7]: 4.61 ± 0.29 h | MRT last [2, 8]: 5.73 ± 0.22 h | MRT inf [2, 7]: 4.83 ± 0.27 h | MRT inf [2, 8]: 6.39 ± 0.26 h | half-life ([2]; Cyp1a2-KO, T1/2, Cyp1a2-KO mice, Cyp2d+I (propranolol 30 mg/kg 16 h before)): 3.66 ± 0.24 h | half-life ([2]; Cyp1a2-KO, T1/2, Cyp1a2-KO mice, control (vehicle)): 4.43 ± 0.64 h | AUC(0-inf) [2]: 2.12 ± 0.4 µM·h | AUC(0-t) [2, 6]: 8.45 ± 2.46 µM·h | AUC(0-t) ([2]; WT mice, control (vehicle)): 2.09 ± 0.41 µM·h | Cmax [2, 4]: 790 ± 210 nM | Cmax [2, 5]: 200 ± 20 nM | Cmax [2, 6]: 1000 ± 210 nM | Cmax ([2]; WT mice, control (vehicle)): 360 ± 50 nM | MRT last [2, 6]: 5.51 ± 0.16 h | MRT last ([2]; WT mice, control (vehicle)): 5.02 ± 0.18 h | MRT inf [2, 6]: 5.75 ± 0.21 h | MRT inf ([2]; WT mice, control (vehicle)): 5.52 ± 0.34 h | half-life ([2]; T1/2, WT mice, Cyp2d+I (propranolol 30 mg/kg 16 h before)): 3.32 ± 0.52 h | half-life ([2]; T1/2, WT mice, control (vehicle)): 4.28 ± 0.41 h | Tmax [2, 4]: 1 ± 0.35 h | Tmax [2, 5]: 2.5 ± 0.5 h | Tmax [2, 6]: 1.25 ± 0.25 h | Tmax ([2]; WT mice, control (vehicle)): 1.38 ± 0.38 h | decrease of DLX level in liver [3, 9]: 48% | decrease of DLX level in lung [3, 9]: 31% | increase of DLX level in kidney [3, 9]: 62% | increase of DLX levels in brain and testis [3, 9]: around 25% | increase of DLX level in liver [3, 10]: 3 folds | increase of DLX levels in other tissues (than liver) [3, 10]: around 1.5 folds | elevation of DLX level in liver by Cyp2d inhibitor ([3]; KO mice (discussion)): 4.0 folds | increase of DLX level in kidney by Cyp2d inhibitor ([3]; KO mice (discussion)): 3.9 folds | increase of DLX level in kidney [3, 11]: Three-fold | increase of DLX levels in epididymis, testis and brain [3, 11]: 1–2 folds | increase of DLX levels in liver and spleen [3, 11]: around 90% | elevation of DLX level in liver by Cyp2d inhibitor ([3]; WT mice (discussion)): 1.9 folds | increase of DLX level in kidney by Cyp2d inhibitor ([3]; WT mice (discussion)): 2.5 folds

O=S(=O)(O)Oc1cccc2ccccc12 [M28, 1-naphthol sulfate]
increase of metabolite AUC by propranolol ([2]; KO mice): 73% | increase of metabolite AUC by propranolol ([2]; WT mice): 103% | increase of metabolite abundance in kidney by Cyp2d inhibitor ([3]; WT + inhibitor vs WT + control, or KO + inhibitor vs KO + control): over 65%
